CRFR2-BP ag – agonists of human CRF-binding protein/CRF-R2 receptor complex; hit rate 0.46% among 350,000; HEK293 CRF-R2/CRF-BP, calcium dye fluorescence (FLIPR); percent of saturating CRF peptide response; AID 588473; activation, % at 13.2 µM;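 active = activation of at least 50%, plus an integration ratio under a set limit after plate pattern correction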
CRFR2-BP antag – antagonists of CRF-binding protein/CRF-R2 receptor complex; HEK293 CRF-R2/CRF-BP, CRF-induced calcium fluorescence; inhibition, % at 11.8 µM; hit rate 0.59% among 350,000; AID 588475;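 active = inhibition of the ligand-induced calcium signal above about 50% at the single tested concentration, limit read from the data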
CSN deneddyl inh – blocks human CSN-mediated cullin deneddylation; Q92905; Purified CSN, SCF-Nedd8-OG deneddylation, fluorescence polarization; inhibition, % at 12.5 µM; hit rate 0.38% among 360,000;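 active = pattern-corrected inhibition above about 35%, with an unprinted fluorescence ratio check between 0.5 and 1.5, limit read from the data, passing the limit was not always enough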
Target sequence (Q92905 whole entry, looked up, one chain of several): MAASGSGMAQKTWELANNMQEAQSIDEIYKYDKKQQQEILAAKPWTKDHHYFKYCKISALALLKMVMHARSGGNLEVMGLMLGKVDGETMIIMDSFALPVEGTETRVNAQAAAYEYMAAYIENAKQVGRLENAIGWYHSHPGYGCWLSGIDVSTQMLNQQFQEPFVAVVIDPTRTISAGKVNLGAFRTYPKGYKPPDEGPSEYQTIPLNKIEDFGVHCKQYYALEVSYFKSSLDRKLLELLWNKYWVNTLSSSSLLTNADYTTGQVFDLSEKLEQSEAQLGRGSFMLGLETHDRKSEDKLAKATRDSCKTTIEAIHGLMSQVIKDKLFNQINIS
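Test system: Human Csn5 produced in HEK293T cells | Compound: 12.5 µM single point | Times: 90 min, room temperature | Signal: Fluorescence polarization readout | Read-out basis: % inhibition of substrate cleavage by Csn5 | Controls: no-enzyme wells high, enzyme-with-substrate wells low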
HNF4A DNA FP – change in binding of human HNF4 alpha to DNA. hit rate 0.3% among 360,000. P41235. activity change, % at 10 µM. HNF4a-FITC DNA binding, fluorescence polarization, 1 h; in the data active = activity change above about 30%, passing the limit was not always enough
TPT1 inhibitor – C. albicans TPT1 enzyme inhibition; hit rate 0.81% among 300,000; inhibition, % at 5 µM; recombinant caTPT1, FP RNA substrate dephosphorylation;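 active = inhibition above the mean of all tested compounds plus 3 SD, set per screening campaign, cut at about 24% in these data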
Rpn11 inh – Rpn11 (human) deubiquitinase inhibition; human 26S proteasome, Ub4-pepOG fluorescence polarization; 20S core pre-blocked with epoxomicin; calls only at 20 µM; hit rate 0.59% among 360,000; AID 588493;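 active = inhibition at 20 µM, scaled to each plate's controls, above about 33%, limit read from the data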
Target sequence (O00487 whole entry, looked up): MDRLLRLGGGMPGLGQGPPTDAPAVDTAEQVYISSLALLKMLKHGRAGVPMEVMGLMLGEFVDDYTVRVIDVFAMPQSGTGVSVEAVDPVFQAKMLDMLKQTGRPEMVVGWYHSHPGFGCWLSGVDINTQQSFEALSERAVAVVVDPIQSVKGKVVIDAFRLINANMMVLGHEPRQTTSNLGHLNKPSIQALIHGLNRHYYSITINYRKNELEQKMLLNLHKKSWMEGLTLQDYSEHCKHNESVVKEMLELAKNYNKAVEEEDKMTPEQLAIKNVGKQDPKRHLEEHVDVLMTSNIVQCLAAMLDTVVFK
TPT1 inh confirm – confirmation of Candida albicans TPT1 inhibitors. shares compounds with TPT1 inhibitor. recombinant caTPT1, fluorescence polarization, RNase T1 coupled. inhibition, % at 5 µM. hit rate 74% among 2,400. AID 2149;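 active = inhibition above the primary screen limit, the mean inhibition of all tested compounds plus 3 SD, cut at about 25% in these data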
RNase T1 counter – blocks Aspergillus oryzae RNase T1, a TPT1 counter-screen | shares compounds with TPT1 inhibitor | RNase T1 cleavage, fluorescence polarization, 1536-well | inhibition, % at 5 µM | hit rate 83% among 2,400;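 active = inhibition above the solvent-only control well mean plus 3 SD, limit set per screening run, cut at about 23% in these data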;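 also: inhibitors block cleavage so intact labeled substrate keeps polarization high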
A number is an active result. Hits are enriched below; roughly 2.3% of the tested compounds scored in any of these assays.

CC(=O)NC(=S)c1c(N)n(Cc2ccccc2)c(=O)n(C)c1=O was read as TPT1 inhibitor 38, TPT1 inh confirm 32 and RNase T1 counter 43.
Screening Cc1cccc(C(=O)N2CCNC(=O)C2CC(=O)Nc2cccc(Cl)c2)c1 (stereo unspecified) returned CRFR2-BP ag inactive, CRFR2-BP antag inactive, CSN deneddyl inh inactive, HNF4A DNA FP inactive, TPT1 inhibitor 24.2, Rpn11 inh inactive, TPT1 inh confirm inactive and RNase T1 counter inactive.
COC(=O)/C(C#N)=C/c1ccc(OC(=O)c2ccccn2)cc1 was read as CRFR2-BP ag inactive, CRFR2-BP antag inactive, CSN deneddyl inh inactive, HNF4A DNA FP 45, TPT1 inhibitor 27, TPT1 inh confirm inactive and RNase T1 counter 26.
c1ccc(-c2nc(-c3ccco3)n3ccccc23)cc1 was read as CRFR2-BP ag inactive, CRFR2-BP antag inactive, CSN deneddyl inh inactive, HNF4A DNA FP inactive, TPT1 inhibitor 28, Rpn11 inh inactive, TPT1 inh confirm 25 and RNase T1 counter 30.
Screening Cn1cc(/C=N/NC(=O)c2cc3cc(Br)ccc3o2)c2ccccc21 returned CRFR2-BP ag inactive, CRFR2-BP antag inactive, CSN deneddyl inh inactive, HNF4A DNA FP inactive, TPT1 inhibitor inactive and Rpn11 inh inactive.
Screening Cc1nc(S/C(=C/c2ccc(-c3cccc(Cl)c3)o2)C(=O)O)n[nH]1 returned CRFR2-BP ag inactive, CRFR2-BP antag inactive, CSN deneddyl inh inactive, HNF4A DNA FP inactive, TPT1 inhibitor 25.0, Rpn11 inh inactive, TPT1 inh confirm 35.4 and RNase T1 counter 47.7.
Screening CC(=O)c1cccc(NC(=O)CNC(=O)c2sc3ccccc3c2Cl)c1 returned CRFR2-BP ag inactive, CRFR2-BP antag inactive, CSN deneddyl inh inactive, HNF4A DNA FP inactive, TPT1 inhibitor 29.0, Rpn11 inh inactive, TPT1 inh confirm 44.6 and RNase T1 counter 57.3.
`O=C1c2cccc3c(N4CCCCC4)ccc(c23)C(=O)N1CCO` gave CRFR2-BP ag 118, CRFR2-BP antag inactive, CSN deneddyl inh inactive, HNF4A DNA FP inactive, TPT1 inhibitor 50, Rpn11 inh inactive, TPT1 inh confirm inactive and RNase T1 counter inactive.
For O=C(Nc1nccs1)c1ccc(N2C(=O)C3CCCCC3C2=O)cc1 (stereo unspecified) the results were CRFR2-BP ag inactive, CRFR2-BP antag inactive, CSN deneddyl inh inactive, HNF4A DNA FP inactive, TPT1 inhibitor 65, Rpn11 inh inactive, TPT1 inh confirm inactive and RNase T1 counter inactive.
For O=C1CSC(c2cn(-c3ccccc3)nc2-c2cc3ccccc3oc2=O)N1Cc1ccccc1 (stereo unspecified) the results were CRFR2-BP ag inactive, CRFR2-BP antag inactive, CSN deneddyl inh inactive, HNF4A DNA FP inactive, TPT1 inhibitor inactive and Rpn11 inh inactive.
Screening O=C(CSc1nnc(CNc2ccc(F)cc2)o1)N1CCN(C(=O)c2ccco2)CC1 returned CRFR2-BP ag inactive, CRFR2-BP antag inactive, CSN deneddyl inh inactive, HNF4A DNA FP inactive, TPT1 inhibitor inactive and Rpn11 inh inactive.
`O=C(NC(=S)Nc1ccccc1C(=O)O)c1cncc(Br)c1` gave CRFR2-BP ag inactive, CRFR2-BP antag inactive, CSN deneddyl inh inactive, HNF4A DNA FP inactive, TPT1 inhibitor inactive and Rpn11 inh inactive.
For CN1CCc2c(sc(N)c2C(N)=O)C1 the results were CRFR2-BP ag inactive, CRFR2-BP antag inactive, CSN deneddyl inh inactive, HNF4A DNA FP inactive, TPT1 inhibitor inactive and Rpn11 inh inactive.
`CCOc1ccc(C2CC(c3ccc(OC)c(OC)c3)n3nc(N)nc3N2)cc1` (stereo unspecified) gave CRFR2-BP ag inactive, CRFR2-BP antag inactive, CSN deneddyl inh inactive, HNF4A DNA FP inactive, TPT1 inhibitor inactive and Rpn11 inh inactive.
For O=C(c1ccc(Cl)c(Cl)c1)N1CCN(c2ccccn2)CC1 the results were CRFR2-BP ag inactive, CRFR2-BP antag inactive, CSN deneddyl inh inactive, HNF4A DNA FP inactive and Rpn11 inh inactive.
For O=C(NC(=S)Nc1ccc(S(=O)(=O)Nc2nccs2)cc1)c1ccc(Br)o1 the results were CRFR2-BP ag inactive, CRFR2-BP antag inactive, CSN deneddyl inh inactive, HNF4A DNA FP inactive, TPT1 inhibitor inactive and Rpn11 inh inactive.
Screening CCOC(=O)N1CCc2c(sc(N)c2C#N)C1 returned CRFR2-BP ag inactive, CRFR2-BP antag inactive and TPT1 inhibitor inactive.
O=C(CC1C(=O)NCCN1Cc1ccoc1)NCCCn1ncc2ccccc21 (stereo unspecified) was read as CRFR2-BP ag inactive, CRFR2-BP antag inactive, CSN deneddyl inh inactive, HNF4A DNA FP inactive, TPT1 inhibitor inactive and Rpn11 inh inactive.
`CCCNC(=O)c1ccc(C2SCC(=O)N2Cc2ccccc2)cc1` (stereo unspecified) gave CRFR2-BP ag inactive, CRFR2-BP antag inactive, CSN deneddyl inh inactive, HNF4A DNA FP inactive, TPT1 inhibitor inactive and Rpn11 inh inactive.
`Cc1cccc(NC(=O)CCN2CC(C)OC(C)C2)c1` (stereo unspecified) gave CRFR2-BP ag inactive, CRFR2-BP antag inactive, CSN deneddyl inh inactive, HNF4A DNA FP inactive, TPT1 inhibitor inactive and Rpn11 inh inactive.
For COCCCNC(=O)/C(C#N)=C1\N=C(NC(=O)c2cccs2)c2ccccc21 the results were CRFR2-BP ag inactive, CRFR2-BP antag inactive, CSN deneddyl inh inactive, HNF4A DNA FP inactive, TPT1 inhibitor 31.4, Rpn11 inh inactive, TPT1 inh confirm inactive and RNase T1 counter inactive.
O=C(OCCN1C(=O)c2cccc3c(N4CCOCC4)ccc(c23)C1=O)c1cccc(Cl)c1 was read as CRFR2-BP ag 175, CRFR2-BP antag inactive, TPT1 inhibitor 49, TPT1 inh confirm 62 and RNase T1 counter 70.
Screening O=C(CCSc1nc(-c2ccco2)cc(C(F)(F)F)n1)NCC1CCCO1 (stereo unspecified) returned CRFR2-BP ag inactive, CRFR2-BP antag inactive, CSN deneddyl inh inactive, HNF4A DNA FP inactive, TPT1 inhibitor inactive and Rpn11 inh inactive.
Screening COc1ccc(OCC(=O)OCCNC(=O)c2cccnc2)cc1 returned CRFR2-BP ag inactive, CRFR2-BP antag inactive, CSN deneddyl inh inactive, HNF4A DNA FP inactive, TPT1 inhibitor inactive and Rpn11 inh inactive.
Screening NC(=O)c1c(NC(=O)c2cccc(N3C(=O)CCC3=O)c2)sc2c1CCCCC2 returned CRFR2-BP ag inactive, CRFR2-BP antag inactive, CSN deneddyl inh inactive, HNF4A DNA FP inactive, TPT1 inhibitor inactive and Rpn11 inh inactive.
For CC(C)(C)NC(=O)C1N(c2cccnc2)C(=O)C2C(C(=O)Nc3ccccc3F)C3(C)C=CC21O3 (stereo unspecified) the results were CRFR2-BP ag inactive, CRFR2-BP antag inactive, CSN deneddyl inh inactive, HNF4A DNA FP inactive, TPT1 inhibitor 73, Rpn11 inh inactive, TPT1 inh confirm inactive and RNase T1 counter inactive.
S=C(Nc1ccc(-c2nc3ccccc3[nH]2)cc1)Nc1cccnc1 was read as CRFR2-BP ag inactive, CRFR2-BP antag inactive, CSN deneddyl inh inactive, HNF4A DNA FP inactive, TPT1 inhibitor inactive and Rpn11 inh inactive.
